Laboratory results taken from ChEMBL document CHEMBL1157638, “Fluorescent epigenetic small molecule induces expression of the tumor suppressor ras-association domain family 1A and inhibits human prostate xenograft” (J Med Chem, 2010).

Key:
Format in all cases: functional
UACC-257 [1] = assay: Growth inhibition of human UACC257 cells
OVCAR-5 [2] = assay: Growth inhibition of human OVCAR5 cells assessed as cell growth at 10 uM relative to untreated control; conditions: read-out: Activity
SN12C [3] = assay: Growth inhibition of human SN12C cells assessed as cell growth at 1 nM relative to untreated control; conditions: read-out: Activity
U-251 = assay: Growth inhibition of human U251 cells assessed as cell growth at 1 uM relative to untreated control; conditions: read-out: Activity
SF-295 [4] = assay: Growth inhibition of human SF295 cells assessed as cell growth at 10 nM relative to untreated control; conditions: read-out: Activity
MCF7 [5] = assay: Growth inhibition of human MCF7 cells assessed as cell growth at 10 nM relative to untreated control; conditions: read-out: Activity
NCI-H522 = assay: Growth inhibition of human NCI-H522 cells
SF-539 = assay: Growth inhibition of human SF539 cells assessed as cell growth at 10 uM relative to untreated control; conditions: read-out: Activity
T47D [6] = assay: Growth inhibition of human T47D cells assessed as cell growth at 10 nM relative to untreated control; conditions: read-out: Activity
UO-31 [7] = assay: Growth inhibition of human UO31 cells assessed as cell growth at 10 uM relative to untreated control; conditions: read-out: Activity
NCI-H322M = assay: Growth inhibition of human NCI-H322M cells assessed as cell growth at 10 uM relative to untreated control; conditions: read-out: Activity
NCI-H226 = assay: Growth inhibition of human NCI-H226 cells assessed as cell growth at 100 nM relative to untreated control; conditions: read-out: Activity
SW-620 = assay: Growth inhibition of human SW620 cells assessed as cell growth at 10 nM relative to untreated control; conditions: read-out: Activity
MCF7 [8] = assay: Growth inhibition of human MCF7 cells assessed as cell growth at 1 uM relative to untreated control; conditions: read-out: Activity
CAKI-1 = assay: Growth inhibition of human Caki1 cells assessed as cell growth at 10 uM relative to untreated control; conditions: read-out: Activity
Method in brief: (§1)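 Run externally at the National Cancer Institute as a 59-cell-line panel screen, with concentrations up to 100 μM. Growth was scored relative to control, where negative growth or total cell kill was possible. Data are in the Supporting Information.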

UACC-62 = assay: Growth inhibition of human UACC62 cells assessed as cell growth at 1 nM relative to untreated control; conditions: read-out: Activity
HCT-116 = assay: Growth inhibition of human HCT116 cells; method in brief: as §1
OVCAR-5 [9] = assay: Growth inhibition of human OVCAR5 cells
CCRF-CEM [10] = assay: Growth inhibition of human CCRF-CEM cells assessed as cell growth at 100 nM relative to untreated control; conditions: read-out: Activity
SN12C [11] = assay: Growth inhibition of human SN12C cells
SF-268 [12] = assay: Growth inhibition of human SF268 cells assessed as cell growth at 1 nM relative to untreated control; conditions: read-out: Activity
UACC-257 [13] = assay: Growth inhibition of human UACC257 cells assessed as cell growth at 100 nM relative to untreated control; conditions: read-out: Activity
HL-60(TB) = assay: Growth inhibition of human HL-60(TB) cells assessed as cell growth at 10 uM relative to untreated control; conditions: read-out: Activity
ACHN = assay: Growth inhibition of human ACHN cells assessed as cell growth at 1 uM relative to untreated control; conditions: read-out: Activity
SK-MEL-28 = assay: Growth inhibition of human SK-MEL-28 cells
UO-31 [14] = assay: Growth inhibition of human UO31 cells assessed as cell growth at 1 nM relative to untreated control; conditions: read-out: Activity
[15] = Growth inhibition of human Hs 578T cells assessed as cell growth at 10 uM relative to untreated control; conditions: read-out: Activity
KM12 = assay: Growth inhibition of human KM12 cells
MDA-MB-435 = assay: Growth inhibition of human MDA-MB-435 cells assessed as cell growth at 100 nM relative to untreated control; conditions: read-out: Activity
SNB-75 = assay: Growth inhibition of human SNB75 cells assessed as cell growth at 1 uM relative to untreated control; conditions: read-out: Activity
Malme-3M = assay: Growth inhibition of human MALME-3M cells assessed as cell growth at 10 nM relative to untreated control; conditions: read-out: Activity
UO-31 [16] = assay: Growth inhibition of human UO31 cells assessed as cell growth at 10 nM relative to untreated control; conditions: read-out: Activity
HOP-62 [17] = assay: Growth inhibition of human HOP62 cells; method in brief: as §1
SF-295 [18] = assay: Growth inhibition of human SF295 cells assessed as cell growth at 10 uM relative to untreated control; conditions: read-out: Activity
PC-3 = assay: Growth inhibition of human PC3 cells assessed as cell growth at 100 nM relative to untreated control; conditions: read-out: Activity
HOP-92 = assay: Growth inhibition of human HOP92 cells assessed as cell growth at 10 uM relative to untreated control; conditions: read-out: Activity; method in brief: as §1
UO-31 [19] = assay: Growth inhibition of human UO31 cells
HOP-62 [20] = assay: Growth inhibition of human HOP62 cells assessed as cell growth at 1 nM relative to untreated control; conditions: read-out: Activity; method in brief: as §1
SF-268 [21] = assay: Growth inhibition of human SF268 cells assessed as cell growth at 1 uM relative to untreated control; conditions: read-out: Activity
HCC 2998 = assay: Growth inhibition of human HCC2998 cells assessed as cell growth at 1 nM relative to untreated control; conditions: read-out: Activity; method in brief: as §1
NCI-H23 = assay: Growth inhibition of human NCI-H23 cells assessed as cell growth at 1 nM relative to untreated control; conditions: read-out: Activity
SF-268 [22] = assay: Growth inhibition of human SF268 cells assessed as cell growth at 100 nM relative to untreated control; conditions: read-out: Activity
T47D [23] = assay: Growth inhibition of human T47D cells
OVCAR-3 = assay: Growth inhibition of human OVCAR-3 cells assessed as cell growth at 10 nM relative to untreated control; conditions: read-out: Activity
SK-OV-3 = assay: Growth inhibition of human SKOV3 cells assessed as cell growth at 100 nM relative to untreated control; conditions: read-out: Activity
786-0 = assay: Growth inhibition of human 786-0 cells
CCRF-CEM [24] = assay: Growth inhibition of human CCRF-CEM cells assessed as cell growth at 10 nM relative to untreated control; conditions: read-out: Activity
HT-29 = assay: Growth inhibition of human HT-29 cells assessed as cell growth at 100 nM relative to untreated control; conditions: read-out: Activity
[25] = read-out: LC50 (the source's name)

## COc1ccc2c(c1)[nH]c1c(C)c(OS(=O)(=O)c3cccc4c(N(C)C)cccc34)ccc12
UACC-257 [1]
  GI50: 11.5 µM
  TGI: > 100 µM
UACC-257 [1]; [25]
  CC50: > 100 µM
OVCAR-5 [2]
  growth at 10 µM: 33%
SN12C [3]
  growth at 0.001 µM: 96%
U-251
  growth at 1 µM: 25%
SF-295 [4]
  growth at 0.01 µM: 93%
MCF7 [5]
  growth at 0.01 µM: 86%
NCI-H522
  GI50: 9.97 µM
  TGI: > 100 µM
NCI-H522; [25]
  CC50: > 100 µM
SF-539
  growth at 10 µM: -32%
T47D [6]
  growth at 0.01 µM: 53%
UO-31 [7]
  growth at 10 µM: 24%
NCI-H322M
  growth at 10 µM: 34%
NCI-H226
  growth at 0.1 µM: 85%
SW-620
  growth at 0.01 µM: 104%
MCF7 [8]
  growth at 1 µM: 10%
CAKI-1
  growth at 10 µM: 26%
UACC-62
  growth at 0.001 µM: 89%
HCT-116
  GI50: 4.38 µM
  TGI: > 100 µM
HCT-116; [25]
  CC50: > 100 µM
OVCAR-5 [9]
  GI50: 56.1 µM
  TGI: > 100 µM
OVCAR-5 [9]; [25]
  CC50: > 100 µM
CCRF-CEM [10]
  growth at 0.1 µM: 91%
SN12C [11]
  GI50: 11.3 µM
  TGI: > 100 µM
SN12C [11]; [25]
  CC50: > 100 µM
SF-268 [12]
  growth at 0.001 µM: 102%
UACC-257 [13]
  growth at 0.1 µM: 97%
HL-60(TB)
  growth at 10 µM: -18%
ACHN
  growth at 1 µM: 43%
SK-MEL-28
  GI50: 50.3 µM
  TGI: > 100 µM
SK-MEL-28; [25]
  CC50: > 100 µM
UO-31 [14]
  growth at 0.001 µM: 94%
[15]
  growth at 10 µM: -1%
KM12
  GI50: 41.5 µM
  TGI: > 100 µM
KM12; [25]
  CC50: > 100 µM
MDA-MB-435
  growth at 0.1 µM: 83%
SNB-75
  growth at 1 µM: 24%
Malme-3M
  growth at 0.01 µM: 89%
UO-31 [16]
  growth at 0.01 µM: 92%
HOP-62 [17]
  GI50: 17.3 µM
  TGI: > 100 µM
HOP-62 [17]; [25]
  CC50: > 100 µM
SF-295 [18]
  growth at 10 µM: 1%
PC-3
  growth at 0.1 µM: 96%
HOP-92
  growth at 10 µM: -1%
UO-31 [19]
  GI50: 13.6 µM
  TGI: > 100 µM
UO-31 [19]; [25]
  CC50: > 100 µM
HOP-62 [20]
  growth at 0.001 µM: 101%
SF-268 [21]
  growth at 1 µM: 44%
HCC 2998
  growth at 0.001 µM: 99%
NCI-H23
  growth at 0.001 µM: 89%
SF-268 [22]
  growth at 0.1 µM: 96%
T47D [23]
  GI50: 3.06 µM
  TGI: > 100 µM
T47D [23]; [25]
  CC50: > 100 µM
OVCAR-3
  growth at 0.01 µM: 100%
SK-OV-3
  growth at 0.1 µM: 99%
786-0
  GI50: 5.42 µM
  TGI: > 100 µM
786-0; [25]
  CC50: > 100 µM
CCRF-CEM [24]
  growth at 0.01 µM: 92%
HT-29
  growth at 0.1 µM: 96%
